# In ChEMBL document CHEMBL4428101, “The Oncolytic Efficacy and in Vivo Pharmacokinetics of [2-(4-Chlorophenyl)quinolin-4-yl](piperidine-2-yl)methanol (Vacquinol-1) Are Governed by Distinct Stereochemical Features” (J Med Chem, 2016):
# The source made the active and inactive calls. The calls are words filed in the database; no cut-off is given here.
# Experiments:
# [1] = Cytotoxicity against patient-derived U3013MG cells assessed as reduction in cell viability after 48 hrs by Celltiter-Glo reagent based assay; type: functional; details: Homo sapiens
# [2] = Cmax in NMRI mouse brain at 2 mg/kg, iv administered as single dose measured after 144 hrs by UPLC-MS/MS analysis; type: ADME, organism-based; parameters: dose 2 mg/kg, route intravenous
# In short: (§1)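 Single dose to male NMRI mice, i.v. tail vein under light isoflurane or p.o. gavage without anesthesia. Blood by orbital plexus into EDTA, plasma by centrifugation at +4 °C; brains homogenized in 4 mL PBS (pH 7.4) per g. Sampled 15 min to 144 h, n = 3 per time point. UPLC-MS/MS with internal standard; noncompartmental analysis of composite mean profiles using nominal times and doses.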
# [3] = Cmax in NMRI mouse brain at 20 mg/kg, po administered as single dose through gavage measured after 144 hrs by UPLC-MS/MS analysis; type: ADME, organism-based; parameters: dose 20 mg/kg, route oral; in short: as §1
# [4] = AUClast in NMRI mouse brain at 2 mg/kg, iv administered as single dose measured after 144 hrs by UPLC-MS/MS analysis; type: ADME, organism-based; parameters: dose 2 mg/kg, time < 144 hr, route intravenous; in short: as §1
# [5] = AUClast in NMRI mouse brain at 20 mg/kg, po administered as single dose through gavage measured after 144 hrs by UPLC-MS/MS analysis; type: ADME, organism-based; parameters: dose 20 mg/kg, time < 144 hr, route oral; in short: as §1
# [6] = Tlast in NMRI mouse brain at 2 mg/kg, iv administered as single dose by UPLC-MS/MS analysis; type: ADME, organism-based; details: in vivo; in short: as §1
# [7] = Tlast in NMRI mouse brain at 20 mg/kg, po administered as single dose through gavage by UPLC-MS/MS analysis; type: ADME, organism-based; details: in vivo; in short: as §1
# [8] = Half life in NMRI mouse brain at 2 mg/kg, iv administered as single dose by UPLC-MS/MS analysis; type: ADME, organism-based; in short: as §1
# [9] = Half life in NMRI mouse brain at 20 mg/kg, po administered as single dose through gavage by UPLC-MS/MS analysis; type: ADME, organism-based; in short: as §1
# [10] = Oral bioavailability in NMRI mouse brain at 20 mg/kg administered as single dose through gavage measured after 144 hrs by UPLC-MS/MS analysis; type: ADME, organism-based; in short: as §1
# [11] = AUClast in NMRI mouse plasma at 2 mg/kg, iv administered as single dose measured up to 144 hrs post dose by UPLC-MS/MS analysis; type: ADME, organism-based; parameters: time < 144 hr, dose 2 mg/kg, route intravenous; in short: as §1
# [12] = AUClast in NMRI mouse plasma at 20 mg/kg, po administered as single dose through gavage measured up to 144 hrs post dose by UPLC-MS/MS analysis; type: ADME, organism-based; parameters: dose 20 mg/kg, time < 144 hr, route oral; in short: as §1
# [13] = Tlast in NMRI mouse plasma at 2 mg/kg, iv administered as single dose by UPLC-MS/MS analysis; type: ADME, organism-based; details: in vivo; in short: as §1
# [14] = Tlast in NMRI mouse plasma at 20 mg/kg, po administered as single dose through gavage by UPLC-MS/MS analysis; type: ADME, organism-based; details: in vivo; in short: as §1
# [15] = Half life in NMRI mouse plasma at 2 mg/kg, iv administered as single dose by UPLC-MS/MS analysis; type: ADME, organism-based; in short: as §1
# [16] = Half life in NMRI mouse plasma at 20 mg/kg, po administered as single dose through gavage by UPLC-MS/MS analysis; type: ADME, organism-based; in short: as §1
# [17] = Toxicity in NMRI mouse assessed as drug tolerance at 2 mg/kg, iv administered as single dose up to 144 hrs; type: organism-based; details: in vivo
# [18] = Toxicity in NMRI mouse assessed as drug tolerance at 20 mg/kg, po administered as single dose through gavage up to 144 hrs; type: organism-based; details: in vivo
# [19] = CNS toxicity in NMRI mouse at 2 mg/kg, iv administered as single dose up to 144 hrs; type: organism-based; details: in vivo
# [20] = CNS toxicity in NMRI mouse at 20 mg/kg, po administered as single dose through gavage up to 144 hrs; type: organism-based; details: in vivo
# [21] = Systemic toxicity in NMRI mouse at 2 mg/kg, iv administered as single dose up to 144 hrs; type: organism-based; details: in vivo
# [22] = Systemic toxicity in NMRI mouse at 20 mg/kg, po administered as single dose through gavage up to 144 hrs; type: organism-based; details: in vivo
# [23] = Fraction unbound in NMRI mouse plasma at 5 uM by LC-MS based equilibrium dialysis method; type: ADME, cell-free
# In short: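 Equilibrium dialysis across a semipermeable membrane, 100% mouse plasma against pH 7.4 buffer, 5 μM compound at 0.5% final DMSO, 37 °C. Both sides sampled after equilibration. Duplicate incubations, reported as averages.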
# U3013MG [24] = assay: Cytotoxicity against patient-derived U3013MG cells assessed as induction of catastrophic vacuolization at 5 uM after 4 to 8 hrs by light microscopy; type: functional, cell-based; details: Homo sapiens
# In short: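 U3013 glioblastoma cells in 384-well plates were examined by light microscopy at 4 h intervals for large lucent intracellular vacuoles, with bright-field imaging at 37 °C, 5% CO2.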
# [25] = Cytotoxicity against patient-derived U3013MG cells assessed as reduction in cell viability by Celltiter-Glo reagent based assay; type: functional; details: Homo sapiens
# [26] = Ratio of drug level in NMRI mouse brain to plasma at 2 mg/kg, iv or 20 mg/kg, po administered as single dose through gavage measured up to 144 hrs post dose by UPLC-MS/MS analysis; type: ADME, organism-based; details: brain and plasma, read-out: BPR; in short: as §1
# [27] = Toxicity in 2 days post fertilized zebra fish embryo assessed as effect on larval development up to 50 uM; parameters: species or system Danio rerio; details: zebrafish, 48 h
# In short: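 Zebrafish embryos were exposed to rising concentrations up to 50 μM or to vehicle, and larval development was scored visually at 2 days post-fertilization.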
# U3013MG [28] = assay: Antitumor activity against GFP-labeled human U3013MG cells orthotopically xenografted in 2 days post fertilized zebra fish embryo assessed as reduction in tumor cells at 30 uM measured 6 days post transplantation by fluorescence assay; type: functional, cell-based
# In short: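 U3013 cells labeled with Cell Tracker Green; about 3000 cells injected into the brain ventricle of 2 dpf Mitfa-morpholino larvae. Three embryos per well in 200 μL egg water holding compound or 0.1% DMSO, renewed every 6 h. Imaged 6 days post-transplantation; tumor burden from GFP fluorescence intensity and counts of larvae with grafted cells.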
# [29] = Toxicity in 2 days post fertilized zebra fish embryo orthotopically xenografted with GFP-labeled human U3013MG cells assessed as larval development defect at 30 uM; parameters: species or system Danio rerio; details: zebrafish, 48 h
structure (smiles),measurement,setting,value
O[C@@H](c1cc(-c2ccc(Cl)cc2)nc2ccccc12)[C@H]1CCCCN1,IC50,[1],3.46 µM
same,Cmax,[2],777 ng/mL
same,Cmax,[3],1490 ng/mL
same,AUC(0-t) at 144 h,[4],12200 ng·h/mL
same,AUC(0-t) at 144 h,[5],157 µg·h/mL
same,Tlast,[6],144 h
same,Tlast,[7],144 h
same,half-life,[8],2.79 days
same,half-life,[9],4 days
same,bioavailability,[10],89%
same,AUC(0-t) at 144 h,[11],14100 ng·h/mL
same,AUC(0-t) at 144 h,[12],183 µg·h/mL
same,Tlast,[13],144 h
same,Tlast,[14],144 h
same,half-life,[15],2880 min
same,half-life,[16],2.88 days
same,Activity,[17],Non-Toxic
same,Activity,[18],Non-Toxic
same,Activity,[19],Non-Toxic
same,Activity,[20],Non-Toxic
same,Activity,[21],Non-Toxic
same,Activity,[22],Non-Toxic
same,fraction unbound at 5 µM,[23],0.0059
"O[C@@H](c1cc(-c2ccc(Cl)cc2)nc2ccccc12)[C@@H]1CCCCN1 (single isomer, unassigned)",IC50,[1],9.91 µM
same,Activity,U3013MG [24],inactive
O[C@H](c1cc(-c2ccc(C(F)(F)F)nc2)nc2ccccc12)[C@@H]1CCCCN1 (relative stereo),IC50,[1],38 µM
OC(c1cc(-c2ccncc2)nc2ccccc12)C1CCCCN1 (stereo not given),IC50,[1],> 50 µM
"O[C@H](c1cc(-c2ccc(Cl)cc2)nc2ccccc12)[C@H]1CCCCN1 (single isomer, unassigned)",IC50,[1],10.5 µM
same,Activity,U3013MG [24],inactive
OC(c1cc(-c2ccsc2)nc2ccccc12)C1CCCCN1 (stereo not given),IC50,[1],26.5 µM
Cc1ccc(-c2cc([C@@H](O)[C@@H]3CCCCN3)c3ccccc3n2)cc1C#N (relative stereo),IC50,[1],32.1 µM
OC(c1cc(-c2cncnc2)nc2ccccc12)C1CCCCN1 (stereo not given),IC50,[1],> 50 µM
CCCN(CCC)C(=O)c1ccc(-c2cc([C@@H](O)[C@@H]3CCCCN3)c3ccccc3n2)cc1 (relative stereo),IC50,[1],35.4 µM
Cc1ccc(-c2cc(C(O)C3CCCCN3)c3ccccc3n2)o1 (stereo not given),IC50,[1],> 50 µM
OC(c1cc(-c2ccc(Cl)cc2)nc2ccccc12)C1CCCCN1 (stereo not given),IC50,[25],3.14 µM
O[C@H](c1cc(-c2ccc(Cl)cc2)nc2ccccc12)[C@@H]1CCCCN1,IC50,[1],3.79 µM
same,Activity,U3013MG [24],Active
same,Cmax,[2],1970 ng/mL
same,Cmax,[3],4840 ng/mL
same,AUC(0-t) at 144 h,[4],53100 ng·h/mL
same,AUC(0-t) at 144 h,[5],400 µg·h/mL
same,Tlast,[6],144 h
same,Tlast,[7],144 h
same,half-life,[8],3 days
same,half-life,[9],2.71 days
same,bioavailability,[10],75.2%
same,AUC(0-t) at 144 h,[11],62000 ng·h/mL
same,AUC(0-t) at 144 h,[12],246 µg·h/mL
same,Tlast,[13],144 h
same,Tlast,[14],144 h
same,half-life,[16],3.38 days
same,Activity,[17],Non-Toxic
same,Activity,[18],Non-Toxic
same,Activity,[19],Non-Toxic
same,Activity,[20],Non-Toxic
same,Activity,[21],Non-Toxic
same,Activity,[22],Non-Toxic
same,fraction unbound at 5 µM,[23],0.0137
same,Kp at 144 h,[26],2
same,Activity,[27],Non-Toxic
same,Activity,U3013MG [28],Active
same,Activity,[29],Non-Toxic
Cc1noc(C)c1-c1cc(C(O)C2CCCCN2)c2ccccc2n1 (stereo not given),IC50,[1],> 50 µM
O[C@H](c1cc(-c2ccc(C(F)(F)F)cc2)nc2ccccc12)[C@@H]1CCCCN1 (relative stereo),IC50,[1],13.5 µM
OC(c1cc(-c2ccc[nH]2)nc2ccccc12)C1CCCCN1 (stereo not given),IC50,[1],> 50 µM
